Reference: ChEMBL document CHEMBL4825712

How the values were obtained:
Influenza A virus = assay: Antiviral activity against Influenza A virus A/WSN/33(H1N1) infected in human A549 cells assessed as viral replication measured after 24 hrs by immunofluorescence microscopy; format: functional, organism-based; conditions: A/WSN/1933(H1N1); for IC50: A549, 24 h; for IC90: A549, time 24 hrs
How it was run: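 A549 cells were infected with A/WSN/33 at MOI 0.01 for 24 h, then fixed in 4% formaldehyde and permeabilized with 0.1% Triton X-100. They were immunostained for NP with an Alexa-488 secondary plus DAPI and imaged on an image cytometer. Percent infection = NP-positive cells divided by total cells.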

[1] = Selectivity index, ratio of CC50 for human A549 cells to IC50 for antiviral activity against Influenza A virus A/WSN/33(H1N1) infected in human A549 cells; format: toxicity, cell-based; conditions: read-out: Selectivity Index
How it was run: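 Ratio of CC50 to IC50. IC50 came from A549 cells pretreated 2 h with compound, then infected 24 h with WSN-PB2-Nanoluc at MOI 0.02 and read by Nano-Glo luminescence. CC50 was measured by CellTiter-Glo.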

A549 = assay: Cytotoxicity against human A549 cells by MTT assay; format: cell-based
How it was run: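 MTT assay run according to the manufacturer's instructions, concurrently with NP immunostaining of infected A549 cultures.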

Row | Structure (SMILES) | IC50 (Influenza A virus) [µM] | IC90 (Influenza A virus) [µM] | selectivity ratio [1] | CC10 (A549) [µM] | CC50 (A549) [µM]
1 | CCN(c1ccncc1F)S(=O)(=O)c1cc(Cl)ccc1Cl | > 5 |  |  |  | 
2 | COCCN(c1ccc(Cl)cc1C)S(=O)(=O)c1cc(Cl)ccc1Cl | 1.2 | 6 | > 4 | > 5 | > 5
3 | Cc1ccccc1N(C(C)C)S(=O)(=O)c1cc(Cl)ccc1Cl | 1.8 | > 5 | > 3 | > 5 | > 5
4 | CCN(c1ccc(F)cc1F)S(=O)(=O)c1cc(F)ccc1F | 3.4 | > 25 | > 7 | > 25 | 
5 | CCN(c1ccccc1C#N)S(=O)(=O)c1cc(Cl)ccc1Cl | 0.17 | 2.1 | > 29 | > 5 | > 5
6 | CCN(c1ccc(C)cc1)S(=O)(=O)c1cc(Cl)ccc1Cl | 0.084 | 1.8 | > 298 | > 25 | > 25
7 | CCN(c1ccc(CC(=O)O)cc1)S(=O)(=O)c1cc(Cl)ccc1Cl | > 25 | > 25 |  | > 25 | > 25
8 | CCN(c1ccc(C)nc1)S(=O)(=O)c1cc(Cl)ccc1Cl | > 5 |  |  |  | 
9 | CCN(c1ccc(C)nn1)S(=O)(=O)c1cc(Cl)ccc1Cl | > 5 |  |  |  | 
10 | CCN(c1cnc(C)nc1)S(=O)(=O)c1cc(Cl)ccc1Cl | > 5 |  |  |  | 
11 | CCN(c1ccc(Cl)cn1)S(=O)(=O)c1cc(Cl)ccc1Cl | > 5 |  |  |  | 
12 | CCN(c1ccc(CCN)cc1)S(=O)(=O)c1cc(Cl)ccc1Cl | > 25 | > 25 |  | > 25 | > 25
13 | Cc1cc(Cl)ccc1N(CCO)S(=O)(=O)c1cc(Cl)ccc1Cl | > 5 | > 5 |  | > 5 | > 5
14 | CCN(c1cnccc1C)S(=O)(=O)c1cc(Cl)ccc1Cl | > 5 |  |  |  | 
15 | CCN(c1cnc(C)cn1)S(=O)(=O)c1cc(Cl)ccc1Cl | > 5 |  |  |  | 
16 | CCN(c1ccc(F)cc1F)S(=O)(=O)c1c(Cl)cccc1Cl | > 25 | > 25 |  | > 25 | 
17 | Cc1ccccc1NS(=O)(=O)c1cc(Cl)ccc1Cl | > 5 | > 5 |  | > 5 | > 5
18 | CCN(c1ccc(F)cc1F)S(=O)(=O)c1ccc(Cl)cc1Cl | > 25 | > 25 |  | > 25 | 
19 | CCN(c1ccc(CC(=O)N2CCN(C)CC2)cc1)S(=O)(=O)c1cc(Cl)ccc1Cl | > 25 | > 25 |  | > 25 | > 25
20 | CCN(c1ccc(F)cc1F)S(=O)(=O)c1ccccc1Cl | > 25 | > 25 |  | > 25 | 
21 | CCN(c1ccc(CCNC(C)=O)cc1)S(=O)(=O)c1cc(Cl)ccc1Cl | > 25 | > 25 |  | > 25 | > 25
22 | CCN(c1ccc(F)cc1F)S(=O)(=O)c1ccccc1 | > 25 | > 25 |  | > 25 | 
23 | CCN(c1ccc(F)cc1F)S(=O)(=O)c1cc(F)ccc1Cl | 0.22 | 9.8 | > 114 |  | 
24 | CCN(c1ccc(F)cc1F)S(=O)(=O)c1cc(Cl)ccc1F | 0.82 | 18.5 | > 30 |  | 
25 | CCN(c1ccncc1Cl)S(=O)(=O)c1cc(Cl)ccc1Cl | > 5 |  |  |  | 
26 | CCN(c1ccc(CCO)cc1)S(=O)(=O)c1cc(Cl)ccc1Cl | > 25 | > 25 |  | > 25 | > 25
27 | CCN(c1ccc(F)cc1F)S(=O)(=O)c1ccc(Cl)c(Cl)c1 | > 25 | > 25 |  | > 25 | 
28 | CCN(c1ccc(F)cc1F)S(=O)(=O)c1cccc(Cl)c1Cl | > 25 | > 25 |  | > 25 | 
29 | Cc1ccccc1N(C)S(=O)(=O)c1cc(Cl)ccc1Cl | > 5 | > 5 |  | > 5 | > 5
